Laboratory results from ChEMBL document CHEMBL1944582, “Pyrazolopyridine Inhibitors of B-Raf(V600E). Part 1: The Development of Selective, Orally Bioavailable, and Efficacious Inhibitors” (ACS Med Chem Lett, 2011).
Converted amounts (≈) assume the structure as drawn.

Tests used:
[1] = AUC in CD-1 mouse at 100 mg/kg, po; format: ADME, organism-based; set-up: dose 100 mg/kg, route oral; details: plasma
Outline: (§1)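 Single oral dose given to mice as a solution in 40% PEG400/10% ethanol/50% water, at 30 mg/kg or 100 mg/kg. Exposure is reported as AUC in μg h/mL.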

[2] = Oral bioavailability in CD-1 mouse at 100 mg/kg as a solution in 40%PEG400/10%ethanol/50% water; format: ADME, organism-based; details: in vivo
[3] = Plasma protein binding in CD-1 mouse; format: ADME, cell-free; details: read-out: PPB (converted)
[4] = Aqueous solubility of the compound in phosphate buffer at pH 6.5 after 24 hrs by HPLC analysis; format: physicochemical
[5] = Aqueous solubility of the compound in phosphate buffer at pH 7.4 after 24 hrs by HPLC analysis; format: physicochemical
[6] = Oral bioavailability in CD-1 mouse at 2.5 to 80 mg/kg as formulation of 25% SDD; format: ADME, organism-based; details: in vivo
Outline: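 Oral bridging PK in mice used a 25% amorphous spray-dried dispersion on HPMCAS polymer at 2.5, 10, 40 and 80 mg/kg. Bioavailability (F) was derived per dose. The earlier solution vehicle was 40% PEG400/10% ethanol/50% water, with select intravenous dosing.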

COLO 205 [7] = assay: Cytotoxicity against human COLO205 cells after 4 days by CellTiter-Glo assay; format: functional, cell-based; details: COLO 205, 96 h
[8] = Inhibition of CYP450 at 25 uM; format: ADME
[9] = target: Voltage-gated inwardly rectifying potassium channel KCNH2 (Homo sapiens, UniProt Q12809); assay: Inhibition of human Erg at 100 uM
Sequence of Voltage-gated inwardly rectifying potassium channel KCNH2 (Q12809 whole entry): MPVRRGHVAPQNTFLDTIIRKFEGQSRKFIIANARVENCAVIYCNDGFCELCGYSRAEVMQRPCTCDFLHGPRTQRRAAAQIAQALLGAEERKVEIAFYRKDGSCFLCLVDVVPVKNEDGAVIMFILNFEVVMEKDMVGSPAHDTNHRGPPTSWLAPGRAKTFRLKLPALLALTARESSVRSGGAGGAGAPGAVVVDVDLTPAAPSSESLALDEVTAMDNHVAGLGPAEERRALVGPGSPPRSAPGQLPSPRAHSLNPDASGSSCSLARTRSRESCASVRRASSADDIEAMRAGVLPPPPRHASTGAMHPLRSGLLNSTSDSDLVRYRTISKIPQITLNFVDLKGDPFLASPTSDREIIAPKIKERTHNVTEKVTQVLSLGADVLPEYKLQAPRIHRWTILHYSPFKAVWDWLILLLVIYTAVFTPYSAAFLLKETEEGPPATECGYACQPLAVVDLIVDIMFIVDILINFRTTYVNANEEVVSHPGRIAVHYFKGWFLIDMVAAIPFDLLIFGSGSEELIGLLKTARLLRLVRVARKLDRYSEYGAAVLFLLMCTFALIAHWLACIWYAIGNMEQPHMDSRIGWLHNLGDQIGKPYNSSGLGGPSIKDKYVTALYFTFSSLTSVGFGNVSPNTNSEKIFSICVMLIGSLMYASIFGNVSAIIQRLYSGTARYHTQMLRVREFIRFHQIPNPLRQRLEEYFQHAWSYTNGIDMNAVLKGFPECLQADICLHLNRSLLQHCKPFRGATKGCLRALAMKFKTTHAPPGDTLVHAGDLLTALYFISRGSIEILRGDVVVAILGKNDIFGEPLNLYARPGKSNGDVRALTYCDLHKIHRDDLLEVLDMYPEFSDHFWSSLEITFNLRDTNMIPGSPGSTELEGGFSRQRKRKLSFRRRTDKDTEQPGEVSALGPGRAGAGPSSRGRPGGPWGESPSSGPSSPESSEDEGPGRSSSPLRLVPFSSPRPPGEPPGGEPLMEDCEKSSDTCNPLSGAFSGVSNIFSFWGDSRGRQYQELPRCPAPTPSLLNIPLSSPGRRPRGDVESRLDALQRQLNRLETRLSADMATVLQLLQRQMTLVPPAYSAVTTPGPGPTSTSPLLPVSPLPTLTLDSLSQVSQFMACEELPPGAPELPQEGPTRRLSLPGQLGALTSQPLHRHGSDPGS

Salmonella typhimurium = assay: Induction of mutagenesis in Salmonella Typhimurium by Ames test; format: toxicity, organism-based; details: salmonella enterica subsp. enterica serovar typhimurium
COLO 205 [10] = assay: Antitumor activity against human COLO205 cells xenografted in po dosed mouse assessed as tumor growth inhibition administered QD for 20 days; format: functional; details: COLO 205, po, 480 h
Outline: (§2)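 Mice with established Colo205 xenografts received the spray-dried dispersion orally at ascending doses once daily for 17 or 20 days. Tumor growth inhibition is expressed as percent of vehicle control, and ED50 and ED90 are given in mg/kg.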

[11] = target: T1, Serine/threonine-protein kinase B-raf (Homo sapiens, UniProt P15056, V600E); assay: Inhibition of B-Raf V600E mutant-mediated Erk phosphorylation in human MALME-3M cells after 1 hr by fluorescence analysis; format: cell-based
T1 sequence (P15056 2-766 V600E limits assumed): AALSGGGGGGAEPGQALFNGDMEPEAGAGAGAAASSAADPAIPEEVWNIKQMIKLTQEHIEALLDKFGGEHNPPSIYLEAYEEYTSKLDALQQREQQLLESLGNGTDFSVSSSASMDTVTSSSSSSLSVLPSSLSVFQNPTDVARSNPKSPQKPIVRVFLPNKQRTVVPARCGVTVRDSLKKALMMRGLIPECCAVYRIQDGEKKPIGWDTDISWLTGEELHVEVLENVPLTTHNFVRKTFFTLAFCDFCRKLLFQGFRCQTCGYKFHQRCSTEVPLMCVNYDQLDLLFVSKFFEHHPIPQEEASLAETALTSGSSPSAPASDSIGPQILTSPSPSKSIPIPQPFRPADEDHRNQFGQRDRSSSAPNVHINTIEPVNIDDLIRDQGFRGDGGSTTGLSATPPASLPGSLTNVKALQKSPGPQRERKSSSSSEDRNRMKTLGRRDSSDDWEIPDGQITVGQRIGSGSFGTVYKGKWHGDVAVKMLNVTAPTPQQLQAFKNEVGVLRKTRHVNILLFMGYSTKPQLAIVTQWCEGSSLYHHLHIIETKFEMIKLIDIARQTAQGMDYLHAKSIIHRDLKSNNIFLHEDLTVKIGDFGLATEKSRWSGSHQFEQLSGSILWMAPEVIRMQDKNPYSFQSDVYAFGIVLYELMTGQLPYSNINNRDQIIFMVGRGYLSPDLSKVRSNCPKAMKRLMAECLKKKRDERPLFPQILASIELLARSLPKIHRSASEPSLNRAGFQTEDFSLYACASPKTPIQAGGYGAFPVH
Outline: (§3)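 Cells were not stimulated, and inhibition was read against their basal ERK phosphorylation. This was the mechanistic cellular assay, run in both Malme-3M and A375 lines.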

[12] = target: T1, Serine/threonine-protein kinase B-raf; assay: Inhibition of B-Raf V600E mutant-mediated Erk phosphorylation in human A375 cells after 1 hr by fluorescence analysis; format: cell-based, A-375; outline: as §3
[13] = AUC in CD-1 mouse at 30 mg/kg, po; format: ADME, organism-based; set-up: dose 30 mg/kg, route oral; details: plasma; outline: as §1
[14] = Oral bioavailability in CD-1 mouse at 30 mg/kg as a solution in 40% PEG400/10%ethanol/50% water; format: ADME, organism-based; details: in vivo
Mus musculus [15] = assay: Toxicity in human COLO205 cells xenografted mouse assessed as change in body weight at 125 mg/kg, po administered QD for 20 days; details: in vivo, 480 h
Mus musculus [16] = assay: Toxicity in human COLO205 cells xenografted mouse assessed as change in body weight at 100 mg/kg, po administered QD for 17 days; details: in vivo, 408 h
[17] = Clearance in CD-1 mouse; format: ADME, organism-based; details: in vivo
Outline: (§4)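 Some compounds were also given intravenously to mice. Clearance is reported in mL/min/kg and volume of distribution in L/kg.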

[18] = Volume of distribution in CD-1 mouse; format: ADME, organism-based; details: in vivo; outline: as §4
[19] = Oral bioavailability in CD-1 mouse at 10 mg/kg as formulation of 25% SDD; format: ADME, organism-based; details: in vivo
Outline: (§5)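 Oral dosing in mice used a 25% amorphous spray-dried dispersion on HPMCAS polymer, given at 10, 30, 60 and 100 mg/kg. Oral bioavailability (F) was determined at each dose.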

[20] = Oral bioavailability in CD-1 mouse at 60 mg/kg as formulation of 25% SDD; format: ADME, organism-based; details: in vivo; outline: as §5
COLO 205 [21] = assay: Antitumor activity against human COLO205 cells xenografted in po dosed mouse assessed as tumor growth inhibition administered QD for 17 days; format: functional; details: COLO 205, po, 408 h; outline: as §2
[22] = Oral bioavailability in CD-1 mouse at 30 mg/kg as formulation of 25% SDD; format: ADME, organism-based; details: in vivo; outline: as §5
[23] = Oral bioavailability in CD-1 mouse at 100 mg/kg as formulation of 25% SDD; format: ADME, organism-based; details: in vivo; outline: as §5
[24] = target: T1, Serine/threonine-protein kinase B-raf; assay: Inhibition of full length human B-Raf V600E mutant expressed in baculovirus infected insect cells assessed as [gamma-33P]incorporation into MEK after 60 mins by scintillation counting

| Compound | fraction unbound [3] | solubility at 24 h [4] [µg/mL] | solubility at 24 h [5] [µg/mL] | IC50 [11] [nM] | IC50 [12] [nM] | AUC [13] [µg·h/mL] | bioavailability [14] [%] | clearance [17] [mL/min/kg] | Vd [18] [L/kg] | IC50 [24] [nM] | also measured |
| --- | --- | --- | --- | --- | --- | --- | --- | --- | --- | --- | --- |
| CCCS(=O)(=O)Nc1ccc(F)c(C(=O)Nc2cnc3[nH]nc(OC)c3c2)c1F | 0.026 | 4 (≈ 9.4 µM) | 9 (≈ 21.2 µM) | 19 | 150 | 190 | 48 | – | – | – | AUC [1]: 664 µg·h/mL; bioavailability [2]: 51%; bioavailability [6]: 19%; EC50 (COLO 205 [7]): 80 nM; inhibition (INH) [8]: Not Active; inhibition (INH) [9]: Not Active; Activity (Salmonella typhimurium): Non-toxic; ED50 (COLO 205 [10]): 20 mg/kg; ED90 (COLO 205 [10]): 80 mg/kg; Activity (Mus musculus [15]): Non-toxic; Activity (Mus musculus [16]): Non-toxic |
| CCCS(=O)(=O)Nc1ccc(Cl)c(C(=O)Nc2cnc3[nH]nc(OC)c3c2)c1F | 0.009 | < 1 | 2 (≈ 4.53 µM) | 20 | 240 | 1080 | 53 | 1 | 0.11 | 1.7 | AUC [1]: 50.7 µg·h/mL; bioavailability [2]: 1.2%; bioavailability [19]: 53%; bioavailability [20]: 19%; EC50 (COLO 205 [7]): 70 nM; inhibition (INH) [8]: Not Active; inhibition (INH) [9]: Not Active; Activity (Salmonella typhimurium): Non-toxic; ED50 (COLO 205 [21]): 11 mg/kg; ED90 (COLO 205 [21]): 50 mg/kg; bioavailability [22]: 28%; bioavailability [23]: 13%; Activity (Mus musculus [15]): Non-toxic; Activity (Mus musculus [16]): Non-toxic |
| CCCS(=O)(=O)Nc1ccc(F)c(C(=O)Nc2cnc3[nH]ccc3c2)c1F | 0.021 | 1 (≈ 2.54 µM) | 4 (≈ 10.1 µM) | 94 | 290 | 200 | 76 | 1.9 | 0.2 | 38 | – |
| CCCS(=O)(=O)Nc1ccc(F)c(C(=O)Nc2cnc3[nH]ncc3c2)c1F | 0.129 | 80 (≈ 202 µM) | 150 (≈ 379 µM) | 62 | 430 | 40 | 100 | 15 | 0.68 | 17 | – |
| CCCS(=O)(=O)Nc1ccc(F)c(C(=O)Nc2cnc3[nH]nc(Br)c3c2)c1F | 0.016 | 1 (≈ 2.11 µM) | 3 (≈ 6.33 µM) | 44 | 260 | 52.5 | – | – | – | 4 | – |
| CCCS(=O)(=O)Nc1ccc(F)c(C(=O)Nc2cnc3[nH]nc(C)c3c2)c1F | 0.101 | 380 (≈ 928 µM) | 740 (≈ 1810 µM) | 86 | 830 | 18.3 | – | – | – | 12 | – |
| CCCS(=O)(=O)Nc1ccc(F)c(C(=O)Nc2cnc3[nH]cc(Br)c3c2)c1F | 0.006 | < 1 | < 1 | 39 | 190 | 49 | 71 | 7.2 | 0.24 | 3.4 | – |
| CCCS(=O)(=O)Nc1ccc(F)c(C(=O)Nc2cccnc2)c1F | – | – | – | 6700 | > 3000 | – | – | – | – | 3900 | – |
| CCCS(=O)(=O)Nc1ccc(F)c(C(=O)Nc2ccc(N)nc2)c1F | – | – | – | 2400 | > 3000 | – | – | – | – | 920 | – |
| CCCS(=O)(=O)Nc1ccc(F)c(C(=O)Nc2cnc(N)c(Br)c2)c1F | – | – | – | 310 | 1200 | – | – | – | – | – | – |
| CCCS(=O)(=O)Nc1ccc(F)c(C(=O)Nc2cnc3[nH]cnc3c2)c1F | – | – | – | 2400 | > 3000 | – | – | – | – | 61 | – |
| CCCS(=O)(=O)Nc1ccc(F)c(C(=O)Nc2cnc3[nH]nc(N(C)C)c3c2)c1F | 0.092 | 290 (≈ 661 µM) | 450 (≈ 1030 µM) | 40 | 650 | 1.09 | – | – | – | 8.2 | – |
| CCCS(=O)(=O)Nc1ccc(Cl)c(C(=O)Nc2cnc3[nH]ncc3c2)c1F | 0.029 | 15 (≈ 36.4 µM) | 48 (≈ 117 µM) | 56 | 560 | 147 | 67 | 2.3 | 0.17 | 6.3 | – |
| CCCS(=O)(=O)Nc1ccc(F)c(C(=O)c2c[nH]c3ncc(-c4ccc(Cl)cc4)cc23)c1F [VEMURAFENIB] | – | – | – | – | – | – | – | – | – | – | EC50 (COLO 205 [7]): 240 nM |
